The values below come from publication PMC8923061 (ACS Pharmacology & Translational Science, 2022).

One test has as its target LPA1 receptor (Cricetulus griseus, UniProt G3HUC7). It is filed as cell-based, Chinese hamster. The following applies: CHOK1/Gα15/GCaMP6s-CAAX.
A further test deals with CaV3.1 (Homo sapiens, UniProt O43497). It is filed as cell-based. Particulars: GCaMP6s-CAAX FLIPR, CRC, low CaCl2. The essentials:
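HEK293 cells co-expressing CaV3.1, Kir2.3 and GCaMP6s-CAAX in DMEM/F-12 GlutaMAX + 10% FBS + 1.25 μg/mL puromycin. Induced with 1 μg/mL doxycycline, seeded at 16k/well on poly-D-lysine and grown 2 days at 37 °C. Equilibrated ~60 min at room temperature in the dark in buffer (133 mM NaCl, 10 HEPES, 10 glucose, 4 KCl, 1 CaCl2, pH 7.3). Stimulated with 1.5 mM (low) or 5.0 mM (high) CaCl2 on FLIPR Tetra at room temperature; peak over baseline used.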

The target in a further test is CaV3.3 (Homo sapiens, UniProt Q9P0X4). As to the kind of experiment: cell-based. The following applies: for potentiator activity at CaV3.3: GCaMP6s-CAAX FLIPR, CRC, EC10 KCl. It counts as cell-based.
Chain of CaV3.3 (Q9P0X4 whole entry): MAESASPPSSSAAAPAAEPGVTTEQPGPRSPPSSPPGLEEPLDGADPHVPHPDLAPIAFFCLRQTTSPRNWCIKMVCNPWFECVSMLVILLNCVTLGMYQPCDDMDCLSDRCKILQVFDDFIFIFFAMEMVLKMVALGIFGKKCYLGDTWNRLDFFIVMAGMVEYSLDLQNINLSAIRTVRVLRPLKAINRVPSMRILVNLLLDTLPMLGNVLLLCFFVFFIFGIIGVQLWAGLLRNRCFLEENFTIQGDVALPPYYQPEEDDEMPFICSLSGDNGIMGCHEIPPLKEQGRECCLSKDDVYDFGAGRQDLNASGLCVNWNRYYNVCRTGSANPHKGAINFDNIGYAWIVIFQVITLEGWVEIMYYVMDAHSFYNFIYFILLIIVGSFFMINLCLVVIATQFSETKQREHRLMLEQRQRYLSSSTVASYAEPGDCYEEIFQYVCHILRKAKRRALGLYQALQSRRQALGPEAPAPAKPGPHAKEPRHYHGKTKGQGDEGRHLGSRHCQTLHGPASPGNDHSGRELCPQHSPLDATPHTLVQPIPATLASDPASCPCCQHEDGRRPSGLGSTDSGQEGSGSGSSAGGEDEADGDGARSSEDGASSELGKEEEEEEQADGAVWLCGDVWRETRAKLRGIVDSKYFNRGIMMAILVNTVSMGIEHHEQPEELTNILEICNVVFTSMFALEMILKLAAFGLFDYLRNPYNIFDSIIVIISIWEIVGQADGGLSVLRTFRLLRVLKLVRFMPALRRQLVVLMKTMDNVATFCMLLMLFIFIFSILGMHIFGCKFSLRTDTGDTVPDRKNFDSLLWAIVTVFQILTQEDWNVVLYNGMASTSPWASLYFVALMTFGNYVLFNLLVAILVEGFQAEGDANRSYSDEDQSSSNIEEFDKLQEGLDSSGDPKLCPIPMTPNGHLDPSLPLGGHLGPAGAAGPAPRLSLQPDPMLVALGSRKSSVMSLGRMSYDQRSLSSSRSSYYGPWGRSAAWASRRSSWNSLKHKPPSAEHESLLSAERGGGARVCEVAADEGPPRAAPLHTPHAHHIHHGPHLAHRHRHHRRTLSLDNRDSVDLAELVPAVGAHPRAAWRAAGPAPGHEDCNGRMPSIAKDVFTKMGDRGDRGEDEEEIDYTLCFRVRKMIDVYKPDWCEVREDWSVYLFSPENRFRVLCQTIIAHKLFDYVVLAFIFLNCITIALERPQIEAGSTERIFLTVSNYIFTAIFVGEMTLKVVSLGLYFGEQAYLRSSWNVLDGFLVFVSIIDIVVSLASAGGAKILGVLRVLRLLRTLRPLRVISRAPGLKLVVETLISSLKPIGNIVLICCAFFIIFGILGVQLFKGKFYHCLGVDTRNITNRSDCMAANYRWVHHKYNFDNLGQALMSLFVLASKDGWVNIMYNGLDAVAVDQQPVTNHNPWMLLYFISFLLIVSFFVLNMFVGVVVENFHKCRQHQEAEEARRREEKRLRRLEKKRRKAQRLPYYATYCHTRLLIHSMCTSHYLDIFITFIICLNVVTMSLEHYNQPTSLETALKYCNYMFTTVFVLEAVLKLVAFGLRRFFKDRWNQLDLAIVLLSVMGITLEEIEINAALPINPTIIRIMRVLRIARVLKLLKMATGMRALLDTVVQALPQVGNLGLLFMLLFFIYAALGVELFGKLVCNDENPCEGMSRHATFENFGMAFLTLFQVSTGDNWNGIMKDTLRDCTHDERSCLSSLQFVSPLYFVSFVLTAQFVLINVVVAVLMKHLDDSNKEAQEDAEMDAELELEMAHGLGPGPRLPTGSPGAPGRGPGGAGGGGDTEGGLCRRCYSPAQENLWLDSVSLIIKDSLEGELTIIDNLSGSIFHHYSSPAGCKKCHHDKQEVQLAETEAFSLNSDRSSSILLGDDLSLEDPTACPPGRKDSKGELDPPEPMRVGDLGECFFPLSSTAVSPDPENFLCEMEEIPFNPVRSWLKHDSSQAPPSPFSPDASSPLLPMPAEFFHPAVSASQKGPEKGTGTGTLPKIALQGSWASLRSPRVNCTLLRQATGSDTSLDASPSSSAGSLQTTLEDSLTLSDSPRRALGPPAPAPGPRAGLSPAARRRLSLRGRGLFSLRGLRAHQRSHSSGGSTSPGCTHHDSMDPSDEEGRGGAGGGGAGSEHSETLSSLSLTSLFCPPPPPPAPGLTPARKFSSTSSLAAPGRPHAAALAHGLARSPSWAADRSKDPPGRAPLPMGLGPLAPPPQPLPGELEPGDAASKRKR
A further test has as its target CaV3.2 (Homo sapiens, UniProt O95180). It is filed as cell-based. Particulars: GCaMP6s-CAAX FLIPR, CRC, EC10 KCl. The essentials: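 Inducible HEK293 CaV3.2/Kir2.3/GCaMP6s-CAAX cells, with no antibiotics in assay plates. Doxycycline (1 μg/mL) induction, 16k/well, 2 days at 37 °C, then ~60 min at room temperature in buffer of 133 mM NaCl, 10 HEPES, 10 glucose, 4 KCl, 1 CaCl2, pH 7.3. […] Peak response over baseline after each addition.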

The target of the next test is C3a receptor (Cricetulus griseus, UniProt A0A061I1T5). It counts as cell-based, Chinese hamster. Particulars: read-out: EC50, increase in fluorescence (C3a receptor); CHOK1/Gα15/GCaMP6s-CAAX. The essentials:
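CHOK1-Gα15 cells stably expressing GCaMP6s-CAAX, kept in F-12K + 10% FBS with hygromycin (100 μg/mL) and G-418 (700 μg/mL). Seeded at 16k/well and grown 2 days at 37 °C. Buffer was HBSS + 20 mM HEPES + 0.1% fatty-acid-free BSA, pH 7.3; 30 min at 37 °C in the dark. FLIPR Tetra at 37 °C: ex 470-495/em 515-575 nm, 1 Hz, two additions. Agonist was hC3a; antagonist mode used 20 nM hC3a. Peak over baseline, scaled from buffer (0%) to saturating agonist (100%). Four replicates, two experiments.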

Counter-ions that a name gives are not always drawn. Like-named read-outs stand apart in the source and are kept apart here.

Chain of CaV3.1 (O43497 whole entry): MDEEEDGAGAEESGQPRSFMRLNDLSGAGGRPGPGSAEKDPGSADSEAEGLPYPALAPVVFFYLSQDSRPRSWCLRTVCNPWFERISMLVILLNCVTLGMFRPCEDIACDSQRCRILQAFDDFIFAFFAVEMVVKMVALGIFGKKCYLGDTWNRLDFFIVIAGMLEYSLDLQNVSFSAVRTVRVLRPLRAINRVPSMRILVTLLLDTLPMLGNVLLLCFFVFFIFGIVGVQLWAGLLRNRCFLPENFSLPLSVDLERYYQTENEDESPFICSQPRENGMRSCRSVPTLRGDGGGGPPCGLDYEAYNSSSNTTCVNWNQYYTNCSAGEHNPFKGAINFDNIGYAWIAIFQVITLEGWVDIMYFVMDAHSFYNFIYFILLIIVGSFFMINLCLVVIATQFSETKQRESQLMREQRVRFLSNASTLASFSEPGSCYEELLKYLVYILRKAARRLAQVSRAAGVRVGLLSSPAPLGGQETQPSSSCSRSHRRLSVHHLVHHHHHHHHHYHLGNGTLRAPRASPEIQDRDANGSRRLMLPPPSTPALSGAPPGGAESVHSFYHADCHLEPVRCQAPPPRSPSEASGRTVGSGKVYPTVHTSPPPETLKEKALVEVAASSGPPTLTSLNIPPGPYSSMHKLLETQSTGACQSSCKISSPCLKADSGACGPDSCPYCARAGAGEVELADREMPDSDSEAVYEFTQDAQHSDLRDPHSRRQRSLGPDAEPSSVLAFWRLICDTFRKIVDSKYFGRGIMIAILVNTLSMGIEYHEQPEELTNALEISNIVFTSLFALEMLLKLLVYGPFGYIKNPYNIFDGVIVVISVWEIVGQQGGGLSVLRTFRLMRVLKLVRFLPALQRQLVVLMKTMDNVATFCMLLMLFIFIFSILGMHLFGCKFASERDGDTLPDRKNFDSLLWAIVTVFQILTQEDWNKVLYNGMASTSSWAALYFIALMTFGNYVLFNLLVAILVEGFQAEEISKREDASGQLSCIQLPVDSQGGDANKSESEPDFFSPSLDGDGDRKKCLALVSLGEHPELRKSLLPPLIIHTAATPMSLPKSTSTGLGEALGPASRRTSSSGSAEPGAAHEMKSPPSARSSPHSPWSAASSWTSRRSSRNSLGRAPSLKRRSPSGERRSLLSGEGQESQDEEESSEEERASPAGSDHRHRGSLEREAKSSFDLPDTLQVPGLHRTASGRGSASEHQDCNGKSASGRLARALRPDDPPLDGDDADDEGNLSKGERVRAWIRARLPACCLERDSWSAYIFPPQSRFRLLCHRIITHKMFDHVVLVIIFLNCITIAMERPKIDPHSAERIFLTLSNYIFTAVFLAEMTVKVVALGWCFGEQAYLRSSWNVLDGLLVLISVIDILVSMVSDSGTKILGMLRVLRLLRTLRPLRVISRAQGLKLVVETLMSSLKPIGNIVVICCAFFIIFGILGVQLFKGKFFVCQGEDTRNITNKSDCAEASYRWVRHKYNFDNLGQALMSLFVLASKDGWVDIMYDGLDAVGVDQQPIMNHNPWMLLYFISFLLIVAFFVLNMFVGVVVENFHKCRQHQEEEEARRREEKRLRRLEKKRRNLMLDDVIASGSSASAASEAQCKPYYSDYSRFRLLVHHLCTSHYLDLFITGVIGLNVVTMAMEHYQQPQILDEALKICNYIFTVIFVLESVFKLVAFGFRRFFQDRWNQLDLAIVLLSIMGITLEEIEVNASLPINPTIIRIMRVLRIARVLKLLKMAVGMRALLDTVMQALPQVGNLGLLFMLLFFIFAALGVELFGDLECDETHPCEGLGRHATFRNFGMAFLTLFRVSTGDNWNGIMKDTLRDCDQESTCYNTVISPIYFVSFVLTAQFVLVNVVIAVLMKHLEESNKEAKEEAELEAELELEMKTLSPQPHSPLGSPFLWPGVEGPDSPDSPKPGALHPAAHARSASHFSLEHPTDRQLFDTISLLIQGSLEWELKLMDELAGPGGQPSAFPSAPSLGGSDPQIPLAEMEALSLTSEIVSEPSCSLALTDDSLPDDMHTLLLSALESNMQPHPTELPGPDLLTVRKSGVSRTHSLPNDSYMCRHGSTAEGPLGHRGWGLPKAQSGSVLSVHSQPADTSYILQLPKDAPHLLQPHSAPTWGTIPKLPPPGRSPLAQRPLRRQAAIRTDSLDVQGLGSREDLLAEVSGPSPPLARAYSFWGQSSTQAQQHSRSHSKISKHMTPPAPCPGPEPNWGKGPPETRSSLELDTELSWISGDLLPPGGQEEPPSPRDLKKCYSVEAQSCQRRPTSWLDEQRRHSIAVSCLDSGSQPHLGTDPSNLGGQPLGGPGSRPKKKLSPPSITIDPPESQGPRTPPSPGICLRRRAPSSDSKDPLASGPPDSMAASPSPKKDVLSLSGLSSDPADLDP
Chain of LPA1 receptor (G3HUC7 1-364): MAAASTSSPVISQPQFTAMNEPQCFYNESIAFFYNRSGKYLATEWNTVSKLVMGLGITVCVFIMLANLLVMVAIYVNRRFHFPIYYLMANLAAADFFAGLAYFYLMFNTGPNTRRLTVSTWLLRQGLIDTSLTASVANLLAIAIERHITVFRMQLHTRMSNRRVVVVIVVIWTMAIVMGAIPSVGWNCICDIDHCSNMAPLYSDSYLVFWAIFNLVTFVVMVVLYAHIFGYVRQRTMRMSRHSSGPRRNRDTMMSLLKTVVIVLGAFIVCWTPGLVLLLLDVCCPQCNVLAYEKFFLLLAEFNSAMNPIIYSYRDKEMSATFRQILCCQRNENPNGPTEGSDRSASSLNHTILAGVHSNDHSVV

A word on the IC50: it is the concentration that inhibits the measured activity by half. For the compound `Cc1noc(-c2ccc(-c3ccc(CC(=O)O)cc3)cc2)c1NC(=O)O[C@H](C)c1ccccc1` [AM095], at LPA1 receptor (read-out: IC50, block of LPA1-mediated signal, EC80 agonist), the half-inhibitory concentration (IC50) is 240 ± 20 nM.
On to `CCOC(=O)C1=C(N2CCCCC2)C2(CC1=O)C(=O)N=C1C(C)=CC=CN12` (centres unmarked) [SAK3], for which the “potentiator activity at CaV3.1” value at CaV3.1 was “neither SAK3 (Figure 3D) nor ST-101 (Supporting Information Figure S3) displayed potentiator activity”. Moreover, the “potentiator activity at CaV3.3” value on CaV3.3 is “neither SAK3 (Figure 3D) nor ST-101 (Supporting Information Figure S3) displayed potentiator activity”. For the same compound, the “potentiator activity at CaV3.2” value on CaV3.2 is on record as “neither SAK3 (Figure 3D) nor ST-101 (Supporting Information Figure S3) displayed potentiator activity”.
`O=C1N=C2C=CC=CN2C12Cc1ccccc1C2` [ST-101]: the “potentiator activity at CaV3.1” value on CaV3.1 is listed as “neither SAK3 (Figure 3D) nor ST-101 (Supporting Information Figure S3) displayed potentiator activity”. In addition, the “potentiator activity at CaV3.3” value at CaV3.3 is on record as “neither SAK3 (Figure 3D) nor ST-101 (Supporting Information Figure S3) displayed potentiator activity”. At CaV3.2, the “potentiator activity at CaV3.2” value is reported as “neither SAK3 (Figure 3D) nor ST-101 (Supporting Information Figure S3) displayed potentiator activity”.
On to `CC1=C(C(=O)OC(C)C)C(c2cccc([N+](=O)[O-])c2)C(C(=O)OC2CN(C(c3ccccc3)c3ccccc3)C2)=C(N)N1` (centres unmarked) [azelnidipine], for which the IC50 against CaV3.3 was found to be 26000 nM.
On the same count and under the same terms, the figure for `Fc1ccc(C(c2ccc(F)cc2)N2CCN(C/C=C/c3ccccc3)CC2)cc1` [flunarizine dihydrochloride] is 1200 nM; for `CCOC(=O)Nc1ccc(NCc2ccc(F)cc2)nc1N` [flupirtine maleate] it is 3500 nM.
At CaV3.3, `COC(=O)C1=C(C)NC(C)=C(C(=O)OC(C)(C)CN(C)CCC(c2ccccc2)c2ccccc2)C1c1cccc([N+](=O)[O-])c1` (centres unmarked) [lercanidipine hydrochloride] yielded a 50% inhibitory concentration (IC50) of 410 nM.
The same measure, in the same setting: to `CN(C)C(=O)C(CCN1CCC(O)(c2ccc(Cl)cc2)CC1)(c1ccccc1)c1ccccc1` [loperamide hydrochloride] belongs 1300 nM; to `CC(C)c1ccc(CC(=O)N[C@H](C)c2ccc(OCC(F)(F)F)cn2)cc1` [mk-8998], 37 nM; to `COC(=O)C1=C(C)NC(C)=C(C(=O)OCCN(C)Cc2ccccc2)C1c1cccc([N+](=O)[O-])c1` (centres unmarked) [nicardipine hydrochloride], 2100 nM.
The same measure, in the same setting: to `CCOC(=O)C1=C(C)NC(C)=C(C(=O)OC)C1c1cccc([N+](=O)[O-])c1` (centres unmarked) [nitrendipine] belongs 18000 nM; to `CCOC(=O)Nc1ccc(NCc2ccc(F)cc2)cc1N` [retigabine], 9400 nM.
`C[C@@H](NC(=O)Cc1ccc(C2CC2)cc1)c1ccc(OCC(F)(F)F)cn1` [tta-a2]: on CaV3.3, the “effect on KCl-induced CaV3.3-dependent fluorescence signal” value is reported as “blocked”. In addition, the half-inhibitory concentration (IC50) at CaV3.3 (read-out: IC50 against CaV3.3) came to 53 nM.
By EC50 is commonly meant the concentration at which the effect is half-maximal. Take human C3a [hC3a]: the EC50 in the test with C3a receptor worked out at 4.5 ± 0.5 nM.
Consider lysoPA18:1, for which, at LPA1 receptor (read-out: EC50, increase in fluorescence (LPA1 receptor agonist)), the EC50 amounted to 1010 ± 190 nM.
